Assay [1] concerns Tyrosine-protein kinase ABL1 (Homo sapiens), P00519 [E255K]. As to the kind of experiment: Binding affinity to human phosphorylated ABL1 E255K mutant (S229 to K512 residues) expressed in mammalian expression system assessed as residual binding level at 1 uM by Kinomescan method relative to control. The essentials: (§1)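 Kinome-wide single-concentration binding screen (KINOMEscan) at 1 μM against a panel of 468 purified kinases and mutants. Read-out is relative binding of each kinase compared with control. Selectivity across the panel was summarised as an S(10) score.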

Assay [2] deals with Tyrosine-protein kinase ABL1 (Homo sapiens), P00519 [Y253F]. As to the kind of experiment: Binding affinity to human phosphorylated ABL1 Y253F mutant (S229 to K512 residues) expressed in mammalian expression system assessed as residual binding level at 1 uM by Kinomescan method relative to control. The essentials: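 Single-concentration (1 μM) competition-binding screen run by KINOMEscan against a panel of 468 purified kinases and mutants. The read-out is the relative binding activity of the test compound to each kinase.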

The target of assay [3] is RAC-alpha serine/threonine-protein kinase (Homo sapiens) (UniProt P31749). As to the kind of experiment: Binding affinity to wild-type human partial length AKT1 expressed in bacterial expression system assessed as residual binding level at 1 uM by Kinomescan method relative to control. The essentials:
(§2)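 Single-concentration KINOMEscan (DiscoverX) binding screen at 1 μM against a panel of 468 purified kinases and mutants. The read-out is binding relative to control.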

For assay [4], the target named is Dual specificity tyrosine-phosphorylation-regulated kinase 1A (Homo sapiens) (UniProt Q13627). Description: Binding affinity to wild-type human partial length DYRK1A (H129 to S509 residues) expressed in mammalian expression system assessed as residual binding level at 1 uM by Kinomescan method relative to control.
Assay [5] has as its system Epidermal growth factor receptor (Homo sapiens), P00533 [L861Q]. As to the kind of experiment: Binding affinity to human partial length EGFR L861Q mutant (R669 to V1011 residues) expressed in bacterial expression system assessed as residual binding level at 1 uM by Kinomescan method relative to control. The method, boiled down: as §1
The target in assay [6] is Mitogen-activated protein kinase kinase kinase kinase 1 (Homo sapiens) (UniProt Q92918). As to the kind of experiment: Binding affinity to wild-type human full length HPK1 (M1 to R799 residues) expressed in bacterial expression system assessed as residual binding level at 1 uM by Kinomescan method relative to control. The method, boiled down: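 KINOMEscan competition binding against 468 purified kinases/mutants, test compound at 1 µM; residual binding relative to control.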
Mitogen-activated protein kinase kinase kinase kinase 1 (Homo sapiens), sequence (Q92918 whole entry, looked up, the tested form may be a part): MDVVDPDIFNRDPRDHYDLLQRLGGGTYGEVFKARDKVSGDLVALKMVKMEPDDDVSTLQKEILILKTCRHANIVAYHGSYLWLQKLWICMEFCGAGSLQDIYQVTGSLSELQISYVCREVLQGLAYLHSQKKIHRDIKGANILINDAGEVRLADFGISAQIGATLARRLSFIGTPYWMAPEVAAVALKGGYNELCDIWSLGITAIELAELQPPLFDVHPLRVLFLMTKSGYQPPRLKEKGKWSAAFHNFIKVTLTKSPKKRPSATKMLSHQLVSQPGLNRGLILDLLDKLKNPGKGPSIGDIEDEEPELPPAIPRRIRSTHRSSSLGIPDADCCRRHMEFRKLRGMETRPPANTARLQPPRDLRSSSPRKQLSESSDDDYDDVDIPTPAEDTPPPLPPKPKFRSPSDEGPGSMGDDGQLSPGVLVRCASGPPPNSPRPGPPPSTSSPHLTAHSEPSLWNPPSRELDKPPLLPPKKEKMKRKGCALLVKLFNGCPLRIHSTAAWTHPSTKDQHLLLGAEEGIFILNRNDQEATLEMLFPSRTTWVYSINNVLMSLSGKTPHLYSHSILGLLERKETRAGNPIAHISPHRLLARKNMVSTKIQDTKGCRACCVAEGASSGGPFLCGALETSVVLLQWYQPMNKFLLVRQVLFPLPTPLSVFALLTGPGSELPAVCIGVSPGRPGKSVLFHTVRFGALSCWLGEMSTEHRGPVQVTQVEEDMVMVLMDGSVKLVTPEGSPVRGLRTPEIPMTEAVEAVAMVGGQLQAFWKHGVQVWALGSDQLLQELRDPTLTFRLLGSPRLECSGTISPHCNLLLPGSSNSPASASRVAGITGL

Assay [7] concerns the target Insulin receptor (Homo sapiens) (UniProt P06213). As to the kind of experiment: Binding affinity to wild-type human partial length INSR (P997 to E1318 residues) expressed in mammalian expression system assessed as residual binding level at 1 uM by Kinomescan method relative to control.
The target in assay [8] is Serine/threonine-protein kinase MAK (Homo sapiens) (UniProt P20794). As to the kind of experiment: Binding affinity to wild-type human partial length MAK (M1 to P314 residues) expressed in bacterial expression system assessed as residual binding level at 1 uM by Kinomescan method relative to control. The essentials: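 Kinome-wide competition binding screen against a panel of 468 purified kinases/mutants, with the test compound at a single concentration of 1 μM. Read-out is the relative binding activity of each kinase in the presence of compound.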

The target in assay [9] is Dual specificity mitogen-activated protein kinase kinase 1 (Homo sapiens) (UniProt Q02750). As to the kind of experiment: Binding affinity to wild-type human full length MEK1 (M1 to V393 residues) expressed in mammalian expression system assessed as residual binding level at 1 uM by Kinomescan method relative to control. The essentials: as §2
Dual specificity mitogen-activated protein kinase kinase 1 (Homo sapiens), sequence (Q02750 whole entry, the tested form may be a part): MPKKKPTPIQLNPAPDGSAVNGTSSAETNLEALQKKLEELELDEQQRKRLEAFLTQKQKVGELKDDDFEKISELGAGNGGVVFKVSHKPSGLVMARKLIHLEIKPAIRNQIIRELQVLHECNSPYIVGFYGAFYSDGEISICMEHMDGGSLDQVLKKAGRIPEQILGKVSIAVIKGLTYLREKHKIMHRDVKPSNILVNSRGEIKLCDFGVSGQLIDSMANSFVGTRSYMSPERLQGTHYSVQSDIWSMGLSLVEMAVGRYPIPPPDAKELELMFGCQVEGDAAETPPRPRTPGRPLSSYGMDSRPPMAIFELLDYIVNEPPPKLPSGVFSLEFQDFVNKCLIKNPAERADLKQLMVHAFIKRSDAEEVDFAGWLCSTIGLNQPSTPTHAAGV
Assay [10] has as its target Mitogen-activated protein kinase kinase kinase 14 (Homo sapiens) (UniProt Q99558). As to the kind of experiment: Binding affinity to wild-type human partial length NIK (L318 to P947 residues) expressed in mammalian expression system assessed as residual binding level at 1 uM by Kinomescan method relative to control. The method, boiled down:
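KINOMEscan competition binding against a panel of 468 purified kinases/mutants, compound tested at 1 μM; readout is relative binding activity versus control.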

Assay [11] relates to Phosphatidylinositol 4,5-bisphosphate 3-kinase catalytic subunit alpha isoform (Homo sapiens), P42336 [Q546K]. Description: Binding affinity to human partial length PIK3CA Q546K mutant (R108 to N1068 residues) expressed in mammalian expression system assessed as residual binding level at 1 uM by Kinomescan method relative to control. The essentials:
as §1

The target of assay [12] is Ribosomal protein S6 kinase alpha-1 (Homo sapiens) (UniProt Q15418). As to the kind of experiment: Binding affinity to wild-type human partial length C-terminal RSK1 kinase domain 2 (P360 to L681 residues) expressed in bacterial expression system assessed as residual binding level at 1 uM by Kinomescan method relative to control.
The target in assay [13] is Serine/threonine-protein kinase TAO2 (Homo sapiens) (UniProt Q9UL54). As to the kind of experiment: Binding affinity to wild-type human partial length TAOK2 (M1 to A320 residues) expressed in mammalian expression system assessed as residual binding level at 1 uM by Kinomescan method relative to control.
Assay [14] has as its target TGF-beta receptor type-1 (Homo sapiens) (UniProt P36897). As to the kind of experiment: Binding affinity to wild-type human partial length TGFBR1 (D179 to M503 residues) expressed in bacterial expression system assessed as residual binding level at 1 uM by Kinomescan method relative to control.
The target in assay [15] is Testis-specific serine/threonine-protein kinase 3 (Homo sapiens) (UniProt Q96PN8). Description: Binding affinity to wild-type human full length TSSK3 (M1 to T268 residues) expressed in mammalian expression system assessed as residual binding level at 1 uM by Kinomescan method relative to control. The essentials:
as §2

For assay [16], the target named is Serine/threonine-protein kinase WNK1 (Homo sapiens) (UniProt Q9H4A3). As to the kind of experiment: Binding affinity to wild-type human partial length WNK1 (Q194 to A490 residues) expressed in mammalian expression system assessed as residual binding level at 1 uM by Kinomescan method relative to control.
In assay [17] the test system is EOL1. As to the kind of experiment: Antitumor activity against human EOL-1 cells xenografted in nu/nu mouse assessed as tumor growth inhibition at 25 mg/kg/day, ip. In kind it is functional. The settings on record: read-out: TGI. The essentials:
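Female nu/nu mice (6 weeks) given subcutaneous right-flank injection of 5 million EOL-1 cells in PBS/Matrigel 1:1. At 200–400 mm3 tumors, randomized to groups of 6 and dosed daily i.p. for 14 days at 25, 50 or 100 mg/kg/d in 0.5% methylcellulose/0.4% Tween80. Tumor volume = W²×L/2, measured daily.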

The target in assay [18] is Platelet-derived growth factor receptor alpha (Homo sapiens, UniProt P16234). As to the kind of experiment: Inhibition of PDGF-induced PDGFRalpha autophosphorylation at Y849 residue in human NCI-H1703 cells after 2 hrs in presence of PDGF-AA by Western blot analysis. In kind it is cell-based.
Platelet-derived growth factor receptor alpha, sequence (P16234 whole entry): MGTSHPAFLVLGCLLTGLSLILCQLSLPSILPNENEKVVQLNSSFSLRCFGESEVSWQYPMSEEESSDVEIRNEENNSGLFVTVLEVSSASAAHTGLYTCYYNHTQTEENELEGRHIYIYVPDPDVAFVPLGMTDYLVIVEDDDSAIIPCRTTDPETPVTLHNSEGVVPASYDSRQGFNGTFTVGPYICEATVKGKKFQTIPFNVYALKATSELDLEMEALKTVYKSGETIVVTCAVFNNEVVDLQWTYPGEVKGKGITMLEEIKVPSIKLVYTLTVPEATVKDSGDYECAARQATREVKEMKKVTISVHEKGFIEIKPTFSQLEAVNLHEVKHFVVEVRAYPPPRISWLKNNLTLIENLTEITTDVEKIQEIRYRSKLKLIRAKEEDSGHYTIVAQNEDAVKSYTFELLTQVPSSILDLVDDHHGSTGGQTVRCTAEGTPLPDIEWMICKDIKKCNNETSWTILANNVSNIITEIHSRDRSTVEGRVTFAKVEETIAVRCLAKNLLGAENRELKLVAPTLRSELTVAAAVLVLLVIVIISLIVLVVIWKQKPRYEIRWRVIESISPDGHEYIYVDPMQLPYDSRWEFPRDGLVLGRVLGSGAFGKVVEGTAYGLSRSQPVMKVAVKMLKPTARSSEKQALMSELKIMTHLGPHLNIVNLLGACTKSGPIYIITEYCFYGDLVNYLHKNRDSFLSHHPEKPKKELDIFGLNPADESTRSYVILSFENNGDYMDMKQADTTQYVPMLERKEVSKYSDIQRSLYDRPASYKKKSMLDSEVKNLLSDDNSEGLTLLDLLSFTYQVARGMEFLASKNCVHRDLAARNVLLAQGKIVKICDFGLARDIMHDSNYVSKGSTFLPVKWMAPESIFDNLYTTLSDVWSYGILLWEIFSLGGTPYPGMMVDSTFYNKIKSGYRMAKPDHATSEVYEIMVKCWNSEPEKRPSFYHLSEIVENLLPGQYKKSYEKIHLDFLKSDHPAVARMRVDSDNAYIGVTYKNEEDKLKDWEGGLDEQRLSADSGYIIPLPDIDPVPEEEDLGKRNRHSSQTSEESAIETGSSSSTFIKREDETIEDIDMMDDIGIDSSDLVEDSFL
The test system of assay [19] is EOL1. As to the kind of experiment: Antitumor activity against human EOL-1 cells xenografted in nu/nu mouse assessed as tumor growth inhibition at 25 to 100 mg/kg/day, ip. Type of assay: functional, organism-based. The essentials: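 Female nu/nu mice, six weeks old; 5 million EOL-1 cells in PBS mixed 1:1 with Matrigel, injected subcutaneously in the right flank. Dosing began once tumors reached 200–400 mm3, with randomization into groups of 6. Daily IP dosing at 25.0, 50.0 or 100 mg/kg/d in 0.5% methocellulose/0.4% Tween80 in water, or vehicle alone, for 14 days. Tumor volume = (W2×L)/2, measured daily. Final tumor weights were also recorded.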

TGF-beta receptor type-1 (Homo sapiens), sequence (P36897 whole entry, the tested form may be a part): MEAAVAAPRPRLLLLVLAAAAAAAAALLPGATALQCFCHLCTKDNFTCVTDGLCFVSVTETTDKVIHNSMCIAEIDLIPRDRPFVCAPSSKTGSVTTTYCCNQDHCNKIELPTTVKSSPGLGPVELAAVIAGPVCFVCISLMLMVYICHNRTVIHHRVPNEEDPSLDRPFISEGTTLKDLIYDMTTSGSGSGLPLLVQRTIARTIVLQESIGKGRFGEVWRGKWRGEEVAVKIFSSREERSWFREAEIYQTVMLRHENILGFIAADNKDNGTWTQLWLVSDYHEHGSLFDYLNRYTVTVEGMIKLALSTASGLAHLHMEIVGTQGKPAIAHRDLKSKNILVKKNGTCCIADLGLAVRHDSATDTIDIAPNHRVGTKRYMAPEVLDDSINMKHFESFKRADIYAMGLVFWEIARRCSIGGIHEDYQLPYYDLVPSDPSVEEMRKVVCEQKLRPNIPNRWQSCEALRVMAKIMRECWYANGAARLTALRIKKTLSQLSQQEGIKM
RAC-alpha serine/threonine-protein kinase (Homo sapiens), sequence (P31749 whole entry): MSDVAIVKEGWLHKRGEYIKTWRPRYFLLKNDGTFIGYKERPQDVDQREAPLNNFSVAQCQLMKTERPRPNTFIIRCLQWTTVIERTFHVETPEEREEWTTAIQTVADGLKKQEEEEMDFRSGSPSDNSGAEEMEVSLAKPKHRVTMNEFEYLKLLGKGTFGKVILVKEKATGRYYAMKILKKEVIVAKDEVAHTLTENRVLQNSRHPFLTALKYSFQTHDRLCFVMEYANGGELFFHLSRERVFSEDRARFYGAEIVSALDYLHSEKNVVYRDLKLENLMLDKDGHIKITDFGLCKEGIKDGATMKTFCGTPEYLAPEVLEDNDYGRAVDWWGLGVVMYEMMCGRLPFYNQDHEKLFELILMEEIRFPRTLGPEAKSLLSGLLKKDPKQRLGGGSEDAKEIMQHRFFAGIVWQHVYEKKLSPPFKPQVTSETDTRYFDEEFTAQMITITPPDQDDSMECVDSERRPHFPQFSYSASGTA
Insulin receptor (Homo sapiens), sequence (P06213 28-758 limits assumed): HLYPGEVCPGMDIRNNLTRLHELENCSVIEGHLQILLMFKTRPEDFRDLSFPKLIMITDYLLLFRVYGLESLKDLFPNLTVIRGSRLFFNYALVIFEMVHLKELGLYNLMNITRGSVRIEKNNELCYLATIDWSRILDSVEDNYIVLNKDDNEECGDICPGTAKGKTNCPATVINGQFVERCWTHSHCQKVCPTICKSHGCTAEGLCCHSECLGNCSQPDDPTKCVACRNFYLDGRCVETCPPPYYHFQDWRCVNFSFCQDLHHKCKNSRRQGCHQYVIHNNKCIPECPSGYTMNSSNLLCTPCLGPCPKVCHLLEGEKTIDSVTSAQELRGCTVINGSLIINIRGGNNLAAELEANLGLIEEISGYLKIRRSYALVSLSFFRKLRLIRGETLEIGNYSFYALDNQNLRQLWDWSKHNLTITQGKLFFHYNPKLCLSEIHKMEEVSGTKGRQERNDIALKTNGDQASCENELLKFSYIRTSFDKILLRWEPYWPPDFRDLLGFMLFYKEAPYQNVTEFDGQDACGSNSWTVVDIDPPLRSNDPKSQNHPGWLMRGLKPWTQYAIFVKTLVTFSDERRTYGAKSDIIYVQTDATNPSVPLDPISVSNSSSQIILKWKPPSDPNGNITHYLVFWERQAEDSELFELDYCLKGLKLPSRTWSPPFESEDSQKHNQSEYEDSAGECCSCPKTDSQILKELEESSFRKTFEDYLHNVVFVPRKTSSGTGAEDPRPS
Insulin receptor (Homo sapiens), sequence (P06213 763-1382 limits assumed): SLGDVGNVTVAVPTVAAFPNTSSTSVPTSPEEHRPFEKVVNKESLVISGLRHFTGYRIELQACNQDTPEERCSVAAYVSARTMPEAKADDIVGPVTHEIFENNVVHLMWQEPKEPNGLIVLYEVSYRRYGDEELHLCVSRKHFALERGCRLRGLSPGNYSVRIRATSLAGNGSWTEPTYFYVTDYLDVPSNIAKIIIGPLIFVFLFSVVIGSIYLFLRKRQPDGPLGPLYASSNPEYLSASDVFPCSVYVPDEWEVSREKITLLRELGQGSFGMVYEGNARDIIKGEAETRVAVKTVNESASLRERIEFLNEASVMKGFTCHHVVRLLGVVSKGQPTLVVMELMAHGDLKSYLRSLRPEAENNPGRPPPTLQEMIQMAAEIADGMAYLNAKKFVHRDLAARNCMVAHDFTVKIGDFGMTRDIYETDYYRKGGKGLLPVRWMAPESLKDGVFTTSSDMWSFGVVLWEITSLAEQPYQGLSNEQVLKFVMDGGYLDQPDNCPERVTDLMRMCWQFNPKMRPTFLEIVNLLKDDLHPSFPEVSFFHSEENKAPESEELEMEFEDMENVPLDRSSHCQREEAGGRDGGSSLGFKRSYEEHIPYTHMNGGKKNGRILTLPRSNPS
Testis-specific serine/threonine-protein kinase 3 (Homo sapiens), sequence (Q96PN8 whole entry, the tested form may be a part): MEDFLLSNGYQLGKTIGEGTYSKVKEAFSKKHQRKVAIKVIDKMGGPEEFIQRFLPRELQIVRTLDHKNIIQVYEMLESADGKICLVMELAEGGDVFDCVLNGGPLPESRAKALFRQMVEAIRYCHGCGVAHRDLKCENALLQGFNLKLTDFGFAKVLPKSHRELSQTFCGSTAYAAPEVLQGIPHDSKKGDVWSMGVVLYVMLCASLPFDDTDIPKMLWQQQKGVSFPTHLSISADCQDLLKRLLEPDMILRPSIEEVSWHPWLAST

Consider `Cc1ccc(NC(=O)c2ccc(CN(CCN(C)C)C(=O)c3cccnc3)cc2)cc1Nc1nccc(-c2cccnc2)n1`, for which the Activity amounted to 80% in assay [1]; 90% in [2]; 95% in assay [3]; 100% in [4]; 99% in assay [5]; 94% in assay [6]. For the same compound, the Activity in [7] is 100%; in [8], 92%; in assay [9] it was 97%; in [10], 82%; in [11], 90%; in [12] it was 100%. Also, the Activity in assay [13] was determined as 77%; in assay [14], 100%; in assay [15], 100%; in [16], 85%. Further, in the assay with EOL1 [17], the inhibition in vivo at 25 mg/kg/day was 71.5%. Further, in assay [18], the inhibition entry is “Dose-dependent effect”. The TGI result in the assay with EOL1 [19] is “Dose-dependent effect”.

The values above are taken from ChEMBL document CHEMBL4229344 (Eur J Med Chem, 2018).
